E-sel inducer: induces E-selectin expression in human endothelial cells; P16581; AID 686992; activation, % at 7.58 µM; HUVEC E-selectin immunofluorescence imaging; normalized: neutral wells 0, TNF-alpha wells 100; actives 0.37% (n = 260,000);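 active means mean E-selectin-positive cell signal at least 10% of the positive control, reached in at least 60% of replicates, without over 20% cell loss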
Target sequence (P16581 whole entry, looked up): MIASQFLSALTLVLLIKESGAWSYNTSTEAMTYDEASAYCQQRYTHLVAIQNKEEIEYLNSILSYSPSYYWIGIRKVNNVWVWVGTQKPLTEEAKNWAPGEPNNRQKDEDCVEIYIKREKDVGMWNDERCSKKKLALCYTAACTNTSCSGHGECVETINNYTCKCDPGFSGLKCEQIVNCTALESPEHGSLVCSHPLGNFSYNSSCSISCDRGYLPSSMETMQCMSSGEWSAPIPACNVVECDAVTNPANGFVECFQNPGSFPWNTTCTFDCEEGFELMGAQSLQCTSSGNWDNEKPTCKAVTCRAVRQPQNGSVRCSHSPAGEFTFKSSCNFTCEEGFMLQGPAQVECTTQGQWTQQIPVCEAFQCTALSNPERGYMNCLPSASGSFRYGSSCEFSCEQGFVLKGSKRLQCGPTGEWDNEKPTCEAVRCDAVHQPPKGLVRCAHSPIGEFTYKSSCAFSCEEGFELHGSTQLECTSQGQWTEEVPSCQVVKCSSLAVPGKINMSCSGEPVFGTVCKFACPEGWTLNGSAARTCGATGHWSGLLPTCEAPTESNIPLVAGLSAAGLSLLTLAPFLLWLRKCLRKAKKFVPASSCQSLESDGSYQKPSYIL
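assay system = HUVEC, human umbilical vein endothelial cells | input = 3,000 HUVEC seeded per well | medium = EGM-2 growth medium on 0.1% gelatin-coated wells | dosing = one compound dose added by pin transfer | signal = immunofluorescence imaging | read-out basis = % PE-positive cells | control set = TNF-alpha, DMSO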
Env fusion inh: HIV envelope-mediated fusion inhibition | AID 651610 | actives 1.1% (n = 360,000) | HeLa-JRFL Env/CEM21 cell fusion, luciferase | inhibition, % at 12.3 µM;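 active means mean replicate inhibition score of at least 50 and every replicate individually at or above 50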;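 further: 0% = plate neutral controls and 100% = maraviroc near 300 nM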
F508del corr: correctors of CFTR F508del function in bronchial epithelial cells; CFBE cells, YFP halide quenching; stimulated with forskolin plus potentiator P3; % fluorescence drop versus neutral controls; activity (quench increase), % at 7.58 µM; actives 0.36% (n = 350,000); AID 720511;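 active means mean added fluorescence quench of at least 8% versus neutral control, with both replicates also reaching 8%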;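 further: cells transiently co-express mutant CFTR-F508del with the halide-sensitive YFP; corrector assay measuring rescue of mutant channel to the surface after 24 h compound exposure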
FGF22 binding-1: binders of recombinant human FGF22 by thermal shift | SYPRO orange fluorescence; percent of sucrose octasulfate shift, DMSO zero | activity (Tm shift, normalised), % at 9.99 µM | actives 1.5% (n = 340,000) | AID 651658;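 active means mean Tm shift, scaled 0 neutral to 100 positive control, at about 1.3% or above, every replicate too, limit read from the data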
S100A4 inh HTS: inhibitors of human S100A4 binding to myosin IIA peptide; actives 0.14% (n = 360,000); inhibition, % at 10.7 µM; S100A4/TAMRA-MyoIIA peptide fluorescence polarization;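 active means mean inhibition of at least 70% across replicates, with every replicate also reaching that level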
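Compound dosing: one dose per compound; test system: human S100A4 monomer with TAMRA-labelled myosin IIA peptide; probe or stimulus: TAMRA-labelled myosin IIA heavy-chain peptide probe, 5 nM; medium: HEPES buffer with Ca2+, pH 7.2; schedule: 5 min incubation before reading; benchmarks: neutral control DMSO, positive control TFP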
FGF22 binding-2: FGF22 (human) binding in thermal shift. AID 720646. actives 2% (n = 1,000). recombinant FGF22 thermal shift, SYPRO orange fluorescence. shares compounds with FGF22 binding-1. thermal shift activity, °C (ΔTm) at 38 µM;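 active means fitted rise in melting shift crosses a set limit at or below the top valid dose tested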
SYPRO no-protein: shows thermal shift signal without protein, FGF22 counter-screen; actives 2% (n = 1,000); compound-only SYPRO orange thermal shift counter-screen, no protein; AC50, µM (titrated, usually from 38 µM); shares compounds with FGF22 binding-1;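 active means rising signal whose fitted curve reaches the 0.54 level within the top valid dose, showing a melting point, actives reach about 13 µM in these data; inactive means the rest, including activity in the opposite direction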; further: value is where the raw curve crosses a fixed level and not half-maximal
Active calls of the source: *; i = inactive; u = inconclusive; x = not tested or not shown; [ ] = remark or other dose. An excerpt weighted towards active compounds, which were near 2.7% of everything screened.

SMILES	E-sel inducer	Env fusion inh	F508del corr	FGF22 binding-1	S100A4 inh HTS	FGF22 binding-2	SYPRO no-protein
COc1ccc(NC(=O)N[C@H]2CC[C@@H](CCn3cc(-c4ccccc4)nn3)O[C@H]2CO)cc1	-1.0	6.7[16.7 µM]	-4.7	0.1	-25.9	x	x
C[C@@H]1CN([C@@H](C)CO)S(=O)(=O)c2ccc(C#CCC3CCCC3)cc2O[C@H]1CN(C)Cc1cccc(C(=O)O)c1	x	-19.1[16.7 µM]	-0.3	0.1	-6.6	x	x
C[C@H](CO)N1C[C@H](C)[C@H](CN(C)C(=O)Cc2ccccc2)OCCCC[C@H](C)Oc2ccc(NS(=O)(=O)c3ccc(F)cc3)cc2C1=O	0.4	-14.2[16.7 µM]	0.1	-0.2	x	x	x
NC(=O)c1ccc(NC(=O)COc2ccc([N+](=O)[O-])cc2Cl)cc1	x	8.2	0.9	43.3*	-1.2	x	x
Cc1ccc(-c2ccc([C@H]3[C@@H](CO)N4C(=O)CN(C(=O)c5ccc(F)cc5)C[C@@H]34)cc2)cc1	-0.2	x	-2.1	1.8*	0.3	0.118	i
NC1=NC(=O)/C(=C/c2ccccc2OS(=O)(=O)c2ccccc2)S1	x	33.2	x	x	x	x	x
O=C(C[C@H]1CC[C@@H]2[C@H](COC[C@H](O)CN2Cc2cc(F)ccc2F)O1)NCc1ccc(F)cc1	0.0	x	0.8	2.6*	-0.7	0.157[42 µM]	i
O=C(Nc1ccc2c(c1)OCO2)c1cnn2cccnc12	x	x	-2.2	1.9*	2.8	0.128	i
O=C(CCC(=O)N/N=C/c1ccco1)N/N=C/c1ccco1	0.2	-8.1	2.8	-0.3	5.2	x	x
COc1cc(OC)cc(C(=O)NCC2CCN(C(=O)C(=O)c3cc4ccccc4o3)CC2)c1	0.6	-17.6	2.2	0.1	3.0	x	x
O=C(Nc1cc2c(cc1[N+](=O)[O-])OCCO2)c1cccnc1	-0.1	x	-3.7	43.1*	0.5	x	x
Cc1ccc(S(=O)(=O)N(C)c2ccc(OC(=O)COc3ccccc3)cc2)cc1	1.5	32.9	-2.2	15.4*	-17.3	0.1	i
CCCN(C)C[C@H]1Oc2cc(-c3ccncc3)ccc2S(=O)(=O)N([C@H](C)CO)C[C@H]1C	0.0	-8.8[16.7 µM]	0.5	2.1*	6.5	-0.062	i
O=[N+]([O-])c1ccc(CSc2nnc(Cc3ccccc3)o2)cc1	-1.7	3.3	1.6	1.4*	5.6	0.023	i
COc1cc(C2C3=C(COC3=O)Oc3cc4c(cc32)OCO4)cc(OC)c1OC (stereo not given)	1.2	-191.2	1.9	0.0	-2.5	x	x
N/C(Cc1nc(-c2ccc(F)cc2)cs1)=N\O	x	6.2	0.9	-0.1	6.5	x	x
COc1ccc(CC(N)c2csc(NC(=O)Nc3ccccc3Oc3ccccc3)n2)cc1 (stereo not given)	-0.2	100.0*	0.2	-0.3	-5.1	x	x
CCOC(=O)C(C)Sc1nc2c(c(-c3cccs3)c1C#N)CCC2 (stereo not given)	11.3	20.4	2.0	0.1	-5.0	x	x
COCC(=O)N(C)C[C@@H]1Oc2cc(C#Cc3ccccc3)ccc2S(=O)(=O)N([C@@H](C)CO)C[C@H]1C	-0.2	12.2[16.7 µM]	1.5	1.6*	4.9	0.027[42 µM]	i
C[C@@H]1CN([C@@H](C)CO)C(=O)Cc2cc(N(C)C)ccc2O[C@@H]1CN(C)C(=O)Nc1cccc2ccccc12	4.5	u	-1.9	-1.0	-0.8	x	x
COc1ccc(NC(=O)Nc2ccc3c(c2)CC(=O)N([C@@H](C)CO)C[C@@H](C)[C@H](CN(C)Cc2ccc(Oc4ccccc4)cc2)O3)cc1	-0.1	19.0[16.7 µM]	0.4	0.0	3.4	x	x
CCCN(C)C[C@H]1Oc2cc(C#Cc3cccnc3)ccc2S(=O)(=O)N([C@H](C)CO)C[C@@H]1C	-0.2	26.4[16.7 µM]	-0.9	1.3*	-10.9	0.002	i
COc1cccc(NC(=O)N(C)C[C@@H]2Oc3cc(-c4ccccc4F)ccc3S(=O)(=O)N([C@@H](C)CO)C[C@@H]2C)c1	x	5.4[16.7 µM]	2.2	2.1*	-4.0	-0.219	i
C[C@H](CO)N1C[C@H](C)[C@H](CN(C)C(=O)C2CCOCC2)Oc2ncc(-c3cccnc3)cc2C1=O	-0.2	-5.5[16.7 µM]	-1.7	-0.3	-4.8	x	x
CC(=O)N1[C@H](CO)[C@H](c2ccccc2)[C@H]1CN(C(=O)c1cccc(F)c1)C(C)C	0.0	x	1.6	1.7*	7.5	0.123	i
